# From PubChem BioAssay
# Only some compounds are listed: those with a hit (about 2.2% of all), similar ones and a draw of the others.
# F-actin modifier: modifiers of cytoskeleton assembly; HUVEC TNFa F-actin phalloidin imaging, high content; 91,000 tested, 0.18% active; inhibition, % at 2 µM;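 active = inhibition above the batch mean plus 3 SD and confirmed as a hit by visual image inspection, cut at about 30% in these data, passing the limit was not always enough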
# E-sel TNF inh: TNF alpha driven E-selectin expression inhibition; HUVEC TNFa-induced E-selectin immunofluorescence, high content; inhibition, % at 2 µM; 120,000 tested, 0.71% active; AID 1246;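 active = inhibition above the batch mean plus 3 SD, and confirmed as a hit on visual image review, cut at about 43% in these data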;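 note: 0% = TNF-stimulated DMSO wells and 100% = unstimulated control wells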
# PLK1 inh: inhibitors of human PLK1 kinase; recombinant PLK1 kinase, TR-FRET peptide phosphorylation; 97,000 tested, 0.53% active; AID 619; P53350; inhibition, % at 10 µM;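 active = inhibition of 50% or more in the single-concentration screen; inactive = inhibition below 50%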;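 note: 0% = DMSO max control and 100% = H-89 dihydrochloride min control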
# Target sequence (P53350 whole entry, looked up): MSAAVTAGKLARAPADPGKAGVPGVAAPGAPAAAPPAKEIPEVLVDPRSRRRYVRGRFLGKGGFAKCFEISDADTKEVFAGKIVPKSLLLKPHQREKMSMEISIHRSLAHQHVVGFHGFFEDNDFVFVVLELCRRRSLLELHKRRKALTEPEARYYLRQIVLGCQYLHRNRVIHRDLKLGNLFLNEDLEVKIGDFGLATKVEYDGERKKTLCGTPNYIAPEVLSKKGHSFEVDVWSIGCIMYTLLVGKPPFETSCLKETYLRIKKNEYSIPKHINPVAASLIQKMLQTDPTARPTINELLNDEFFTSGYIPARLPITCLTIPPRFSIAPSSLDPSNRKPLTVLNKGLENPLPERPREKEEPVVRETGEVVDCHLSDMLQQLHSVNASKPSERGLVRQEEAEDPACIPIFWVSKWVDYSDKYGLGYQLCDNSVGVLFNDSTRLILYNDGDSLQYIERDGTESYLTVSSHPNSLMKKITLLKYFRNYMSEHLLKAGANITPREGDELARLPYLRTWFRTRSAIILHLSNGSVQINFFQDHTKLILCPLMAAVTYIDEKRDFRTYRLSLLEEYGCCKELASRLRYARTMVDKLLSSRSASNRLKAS
# HIV Rev-RRE inh: HIV Rev-RRE protein-RNA interaction inhibition | inhibition, % at 8 µM | Rev peptide-RRE RNA binding, FRET | P05866 | 97,000 tested, 0.79% active;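 active = inhibition above the screen-wide mean plus 3 SD, cut at about 35% in these data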;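 note: 0% = median DMSO wells and 100% = median Neomycin B control wells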
# Target sequence (P05866 whole entry, looked up): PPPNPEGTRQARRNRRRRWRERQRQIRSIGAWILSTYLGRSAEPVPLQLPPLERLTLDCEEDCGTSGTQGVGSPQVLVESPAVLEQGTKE
#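 Test system: Cy5-tagged RRE RNA duplex with fluorescein-tagged Rev peptide | Read-out: % inhibition of FRET ratio versus controls | Probe or stimulus: Labelled Rev peptide | Incubation: 5 min RNA-compound premix plus 15 min binding step, 25 °C | Technique: FRET fluorescence readout | Benchmarks: DMSO low control, neomycin B high control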
# Plk1 PBD FP: blocks phosphopeptide binding to human Plk1 polo box domain; Plk1 PBD phosphopeptide binding, fluorescence polarization; 97,000 tested, 0.13% active; inhibition, %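 (tested at about 20 µM)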; in the data active = inhibition above about 34%, passing the limit was not always enough
# FAK blocker: FAK (human) kinase inhibition. Q05397. biochemical FAK kinase activity assay. inhibition, %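 (tested at 7 µM)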. 97,000 tested, 0.84% active; in the data active = inhibition above about 19%;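 note: 0% = DMSO and 100% = reference compound high control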
# * hit, by the source's call; . = not tested or not shown; [ ] = another dose, or the depositor's remark.
SMILES,F-actin modifier,E-sel TNF inh,PLK1 inh,HIV Rev-RRE inh,Plk1 PBD FP,FAK blocker
Cn1c(N)c(C(=O)CSc2nc(N)cc(N)n2)c(=O)n(C)c1=O,.,-1.4,.,.,.,.
COc1ccc(CSc2nnc(C)n2N)cc1,5.3,-2.0,-9.0,47.1*,-7.1,1.5
O=c1cc(-c2ccc(F)cc2)oc2ccccc12,3.5,44.1*,14.2,2.1,-11.6,7.0
CNc1nnc(-c2cc3ccccc3oc2=O)s1,43.1,.,0.2,52.3*,3.0,4.0
O=C1c2ccccc2C(=O)N1Cc1ccco1,4.3,7.5,-5.7,4.2,-5.2,0.6
O=c1c([N+](=O)[O-])cccn1Cc1cccc(Cl)c1,.,-18.2,.,.,.,.
COc1ccc(NS(=O)(=O)c2cccc(NC(=O)c3ccc(S(=O)(=O)N4CCCCCC4)cc3)c2)cc1,.,-14.4,.,.,.,.
N#CC1=C(SCC(=O)c2cc3ccccc3oc2=O)NC(=O)C(C#N)C12CCCC2 (stereo unspecified),13.3,-10.5,-14.5,112.6*[fluorescence artefact?],-8.0,3.2
COc1cccc(OC)c1NC(=O)CN1CCC(NC(=O)c2cccc(F)c2)CC1,70.4*,22.9,-7.5,4.9,22.9,0.1
CC(C)CC(=O)NC(NC(=S)Nc1sc2c(c1C#N)CCCC2)C(Cl)(Cl)Cl (stereo unspecified),-16.9,48.4,15.8,0.1,-30.6,-6.0
C=CC(=O)NC(C)(C)CCN1CCOCC1,.,1.2,.,.,.,.
Cn1c2c(c(=O)n(C)c1=O)C1(C(=O)Nc3ccccc31)C(C#N)=C(N)O2 (stereo unspecified),-30.4,.,-2.9,4.8,-44.0,-0.7
COc1ccc(Cc2nnc(SCC(=O)NC3CCCC3)o2)cc1,4.0,54.3*,-8.8,7.9,-6.8,0.8
CCOC(=O)c1c2c3c(cccc3[nH]c1=O)C(=O)c1ccccc1-2,.,-13.9,.,.,.,.
c1ccc(CC2CCN(C3=Nc4cccc5cccc3c45)CC2)cc1,-18.1,-3.3,-12.1,42.1*,-50.9,2.4
COc1ccc(Br)cc1C(=O)Nc1cccc(-c2nnc(-c3ccco3)o2)c1,.,7.4,2.9,-6.4,-16.1,65.9*
OCCNc1ncnc2ccc(Br)cc12,4.6,-17.0,-1.5,11.7,-1.8,7.7
Cc1ccc(-c2nc(CS(=O)CC(=O)NCCN3CCCC3)c(C)o2)cc1 (stereo unspecified),.,.,62.5*,2.2,0.0,2.1
COc1cc(S(=O)(=O)NCC2CCCO2)ccc1Br (stereo unspecified),9.8,-3.6,-7.7,1.6,-6.3,-1.8
Cc1ccc(-c2nc(NC(=O)c3nn(C)cc3[N+](=O)[O-])sc2C)cc1C,0.3,99.6*,-12.8,7.4,-12.8,0.9
Cn1cc([N+](=O)[O-])c(C(=O)Nc2nc(-c3ccc(Cl)cc3)cs2)n1,9.8,97.8*,-9.5,2.4,17.6,-2.8
CCOc1ccc2oc(C(=O)OCC(=O)NC3CC3)c(C)c2c1,.,20.1,.,.,.,.
C=CCN1C(c2ccccc2)=CS/C1=C(\C#N)c1nnc2n1CCCCC2,.,63.1*,.,.,.,.
COc1cc(S(=O)(=O)N(Cc2ccccn2)Cc2ccco2)ccc1-n1cnnn1,-9.5,54.8*,1.3,3.2,4.1,-0.2
COc1cccc(C(C(=O)NC(C)(C)C)N(C(=O)CCC(=O)Nc2cc(C)on2)C2CC2)c1OC (stereo unspecified),-25.4,67.5*,-11.2,-1.5,-7.7,-2.4
SMILES,F-actin modifier,E-sel TNF inh,PLK1 inh,HIV Rev-RRE inh,Plk1 PBD FP,FAK blocker
CCN(CC)c1ccc(NC(=O)COC(=O)/C=C/c2nc3ccccc3s2)cc1,.,62.1*,.,.,.,.
Cc1ccc(CCNC(=O)C2CCCN(S(=O)(=O)c3c(C)noc3/C=C/N(C)C)C2)cc1 (stereo unspecified),4.0,55.4*,-4.2,2.0,20.9,-2.4
Cc1ccc(/C=C(\C#N)C(=O)N2CCCC2)c(C)c1,.,-6.5,.,.,.,.
Cc1ccc(N2C(=O)C3C(C2=O)C(C(=O)c2ccc(Cl)cc2)N2CCCC32)cc1 (stereo unspecified),-11.4,-30.8,-9.7,62.3*,-3.9,-2.3
O=C(Nc1ccc2nc(SCc3ccc(Cl)cc3)sc2c1)c1ccccc1C(=O)N1CCOCC1,-18.9,53.0*,-14.7,-1.4,-12.6,-8.6
CCCNC(=O)[C@H](Cc1c[nH]c2ccccc12)NC(=O)c1ccccc1Cl,.,-10.1,.,.,.,.
CCOc1ccc2nc(C)cc(Nc3ccc4c(c3)OCCO4)c2c1,68.2*,6.4,-12.3,-1.9,22.2,-3.1
COC(=O)C1NN=C(C(=O)c2ccc(Cl)cc2)C1c1ccc(OC)cc1 (stereo unspecified),.,0.2,.,.,.,.
CCn1cc(S(=O)(=O)CC(=O)NC2CCCCC2)c2ccccc21,-5.9,.,-11.0,3.3,-7.0,-2.2
COc1ccc(S(=O)(=O)Cc2ccc(C(=O)N3CCN(c4ccccc4F)CC3)o2)cc1,.,.,63.3*,9.4,-2.6,3.6
C/C(CC(=O)Nc1ccc2c(c1)OCO2)=N\NC(=O)OC(C)(C)C,.,8.9,.,.,.,.
N=c1sccn1CC(=O)Nc1ccccc1Sc1ccccc1,.,8.0,.,.,.,.
COc1cc(NC(=O)CN2CCC(C)CC2)c(C)cc1[N+](=O)[O-],.,83.0*,.,.,.,.
C/C(=N\NC(=O)CN(c1ccccc1Br)S(C)(=O)=O)c1ccc2c(c1)OCCO2,.,65.8*,.,.,.,.
COc1cccc(C(=O)N2CCC(N3CC(C)OC(C)C3)CC2)c1 (stereo unspecified),.,14.6,.,.,.,.
O=C(c1ccccc1)N1N=C(c2ccccc2)CC1c1ccccc1[N+](=O)[O-] (stereo unspecified),.,-4.0,.,.,.,.
COc1ccccc1NC(=O)c1ccc(S(=O)(=O)N2CCCC2)cc1,-1.1,99.5*,-10.8,2.1,9.9,3.8
CCOc1ccc(CCNC(=O)COC(=O)c2cc(OC)c(OC)c(OC)c2)cc1OCC,.,-35.9,.,.,.,.
Cc1c(Cl)c([N+](=O)[O-])nn1CC(=O)N1CCN(Cc2ccccc2)CC1,.,-14.6,.,.,.,.
COc1ccccc1N(CC(=O)N/N=C(\C)c1cccc(Br)c1)S(C)(=O)=O,.,-14.7,.,.,.,.
CCOC(=O)c1cc(-c2ccccc2)sc1NC(=O)c1cc(OC)c(OC)c(OC)c1,.,-23.6,.,.,.,.
CC(C)CC(=O)n1sc(NC(=O)c2ccccc2)nc1=O,50.4,100.0*,-14.9,0.9,1.4,-2.7
Cc1nnc(SCC(=O)NCc2ccco2)[nH]c1=O,-11.7,.,-4.7,13.1,-7.9,3.5
O=C(c1cc2ccccn2n1)N1CCN(Cc2ccccc2)CC1,-1.5,.,54.2*,.,-6.5,.
O=c1oc2ccccc2cc1-c1nc(-c2cccs2)cs1,4.1,.,-11.3,61.5*,-8.6,1.5
COc1ccccc1NC(=S)N(CCc1nc2cc(C)c(C)cc2[nH]1)Cc1cccnc1,2.4,14.8,-1.6,-0.4,-9.0,-0.5
